Screens deposited in PubChem by several laboratories.
Compounds with a hit are over-represented: about 6.7% of the library has one in this group of screens.
PREPL inhibitor: inhibits the human prolyl oligopeptidase-like enzyme | inhibition, % at 5.96 µM | 0.68% of 320,000 active | recombinant PREPL, fluorescence polarization activity-based probe | Q4J6C6; in the data active = inhibition above about 43%
Target sequence (Q4J6C6 whole entry, looked up): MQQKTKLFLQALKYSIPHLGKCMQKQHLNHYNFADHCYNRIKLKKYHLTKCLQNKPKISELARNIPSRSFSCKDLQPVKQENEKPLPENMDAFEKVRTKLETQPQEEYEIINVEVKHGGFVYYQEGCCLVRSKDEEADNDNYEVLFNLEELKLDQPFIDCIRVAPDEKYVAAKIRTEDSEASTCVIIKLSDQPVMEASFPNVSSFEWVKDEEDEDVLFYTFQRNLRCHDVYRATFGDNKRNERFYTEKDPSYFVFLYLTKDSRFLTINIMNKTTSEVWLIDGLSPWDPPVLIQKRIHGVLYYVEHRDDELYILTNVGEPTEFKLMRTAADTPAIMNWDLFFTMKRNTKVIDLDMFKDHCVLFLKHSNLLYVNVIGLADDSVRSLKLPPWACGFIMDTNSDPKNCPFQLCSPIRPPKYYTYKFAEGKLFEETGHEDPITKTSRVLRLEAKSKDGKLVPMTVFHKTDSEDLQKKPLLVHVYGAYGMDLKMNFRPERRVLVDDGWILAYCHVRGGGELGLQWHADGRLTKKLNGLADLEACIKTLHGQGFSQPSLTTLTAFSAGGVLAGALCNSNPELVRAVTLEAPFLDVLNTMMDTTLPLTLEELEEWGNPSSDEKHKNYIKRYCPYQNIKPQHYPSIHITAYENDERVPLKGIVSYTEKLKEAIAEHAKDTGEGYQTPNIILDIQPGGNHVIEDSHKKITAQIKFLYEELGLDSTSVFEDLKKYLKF
GRIN3A LBD mod: modulates the human NR3A ligand-binding domain. NR3A LBD differential scanning fluorimetry, Tm shift; 0% = protein alone, 100% = glycine-bound protein. Tm shift relative to glycine control, % at 25 µM. 2.5% of 340,000 active. AID 1259313;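 active = melting temperature shift of at least 10% of the positive control shift, at one fixed dose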
CSC inhib: blocks cancer stem cells. inhibition, % at 7.5 µM. 1.1% of 300,000 active. cancer stem cell-like cells viability, luminescence; in the data active = inhibition above about 75%; tested in HMLE shEcad cells
CHOP inhibitor: inhibitors of CHOP induction in ER stress response; CHO-K1 CHOP-promoter luciferase, tunicamycin-induced, 15-18 h; inhibition, % at 10 µM; 3.8% of 220,000 active;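 active = compounds that reduced the stress-induced luciferase reporter signal by more than about 70% of percent inhibition, limit read from the data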
Beta cell apopt: beta cell apoptosis inhibition. INS-1E cytokine-induced death, ATP luminescence, 48 h; percent of positive-control rescue, neutral wells zero. protection from apoptosis, % (test concentration not listed). 0.8% of 300,000 active;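 active = Every replicate reaches about 75%, or at least half do and their mean reaches it too, limit read from the data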;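 note: higher means more ATP so stronger rescue from cytokine killing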
T cruzi inh: blocks replication of Trypanosoma cruzi | AID 1885 | T. cruzi beta-gal in NIH3T3, luminescence, 90 h | 1.4% of 300,000 active | inhibition, % (concentration not given with the values);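 active = mean inhibition across valid replicates above about 55%, limit read from the data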;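 note: signal also drops with host cell toxicity which is not excluded here; higher percent means less beta-gal luminescence so fewer parasites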
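Assay system: NIH/3T3 host cells with β-galactosidase reporter T. cruzi; input: 5,000 host fibroblasts per well; compound: single 50 nL compound addition per well in DMSO; timing: ≥90 h infection period, 3 h prior cell attachment; measured by: GalScreen β-gal luminescence, detergent lysis, 60 min; evaluation: percent inhibition of parasite-derived β-gal signal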
Each line names hits and unclear results; the compound was inactive in the other large screens; ! = repeats disagree.

Cc1ccc(NC(=S)NCc2cccs2)cc1	none
COc1cccc(CC2(CO)CCCN(Cc3ccc(CN4CCCCC4)s3)C2)c1 (configuration not stated)	T cruzi inh 71.2
CCOC(=O)C1C(c2ccccc2Cl)NC(=O)N(C)C1(O)C(F)(F)F (configuration not stated)	CHOP inhibitor 70.5
CSc1ccc(/C=N/NC(=O)CNc2ccc3ccccc3c2)cc1	GRIN3A LBD mod 21
C=CCN1C(=O)c2ccc(C(=O)N(CC)CC(=O)Nc3c(F)cccc3F)cc2C1=O	none (no result: CSC inhib, CHOP inhibitor)
Cc1cc(C(=O)OCC(=O)c2ccc(Br)s2)c(C)o1	CHOP inhibitor 79 (no result: GRIN3A LBD mod)
O=C1NC(=S)N/C1=C\c1ccccc1OCc1ccc(C(=O)O)cc1	none
Cc1ccc(C(NC(=O)C(C)C)c2cc([N+](=O)[O-])c3cccnc3c2O)cc1 (configuration not stated)	CSC inhib 144
CC1=NN(c2nc(-c3ccc(Cl)cc3)cs2)C(=O)C1	GRIN3A LBD mod 19.4, CSC inhib 123.2
O=C(COc1ccccc1/C=C1\SC(=S)NC1=O)Nc1ccc(F)cc1	GRIN3A LBD mod 13.7 (no result: CHOP inhibitor, T cruzi inh)
O=C(COc1ccccc1[N+](=O)[O-])N/N=C/c1ccc(OC(=O)c2ccco2)cc1	PREPL inhibitor 62
CN1CCN(Cc2nc3ccccc3c(=O)n2Cc2nc(-c3ccc4ccccc4c3)cs2)CC1	CSC inhib 99.3, CHOP inhibitor 88.1
CCOc1ccc(C(=O)Nc2ccc(NC(=O)c3ccccc3)cc2)cc1Br	GRIN3A LBD mod 29 (no result: CHOP inhibitor, Beta cell apopt)
COc1c(Cl)cc(Cl)cc1C(=O)Nc1ccc(CN2CCCCC2)cc1	T cruzi inh 56
Cc1ccc2nc(SC(C)C(=O)Nc3cccc([N+](=O)[O-])c3)[nH]c2c1 (configuration not stated)	none (no result: CSC inhib)
COCCn1c(SCC(=O)NC2CCCCC2)nc2c(c1=O)SCC2	none (no result: CHOP inhibitor)
O=C(N/N=C/c1cccc(O)c1)c1cc(-c2ccccc2)nc2ccccc12	GRIN3A LBD mod 14.6 (no result: CHOP inhibitor, Beta cell apopt)
Cc1cc(C)cc(OCC(=O)Nc2ccc3c(c2)C(=O)c2ccccc2C3=O)c1	GRIN3A LBD mod 14
N#Cc1nc(Cc2cccc3ccccc23)oc1NCc1ccc(F)cc1	CHOP inhibitor 71.2
O=C(Nc1ncc2c(n1)CC(c1ccco1)CC2=O)c1ccccc1 (configuration not stated)	none (no result: CSC inhib)
COc1ccccc1C(CC(=O)Nc1ccc(Cl)cc1)c1ccc(OC(C)C)cc1 (configuration not stated)	GRIN3A LBD mod 12.2
COc1ccc(CN(C)CC(=O)c2c(N)n(Cc3ccccc3)c(=O)n(C)c2=O)c(OC)c1	PREPL inhibitor 47.4, T cruzi inh 58.8
Cc1nc2ccc(NC(=O)CCC3CCCC3)cc2s1	none (no result: CHOP inhibitor, Beta cell apopt)
CCCC(=O)Nc1nnc(SCC(=O)NC2CC2)s1	none (no result: CHOP inhibitor)
O=C(Nc1ccccc1)Nc1cccc2ccccc12	none
CC(C)(C)CC(=O)Nc1ccc(Nc2ccccc2)cc1	none (no result: Beta cell apopt)
CN(C1CCCCC1)S(=O)(=O)c1ccc(C(=O)N2CCN(c3nc4ccccc4s3)CC2)cc1	none
CC(=O)Nc1ccc(OS(=O)(=O)c2ccc([N+](=O)[O-])cc2)cc1	T cruzi inh 71
COC(=O)c1c(C(=O)OC)c2cccc3cc(-c4ccccc4)c4ccc1c4n32	CHOP inhibitor 82.9
CC(C)CCN1CCNC(=O)C1CC(=O)N(C)CCCN1CCOCC1 (configuration not stated)	none (no result: CHOP inhibitor)
Cc1ccc(C(=O)Nc2ncc(Cc3ccc(F)cc3)s2)o1	CSC inhib 120
O=C(Cn1cc(SCc2cccc(Cl)c2)c2ccccc21)N1CCOCC1	none (no result: CSC inhib)
COc1ccc(-c2cc3cc(-c4cc(OC)c(OC)c(OC)c4)ccc3o2)cc1	none (no result: CHOP inhibitor, T cruzi inh)
COc1cc(C(=O)O/N=C2\C=CC(=O)C=C2C)cc(OC)c1OC	CHOP inhibitor 94.1
Cc1ccc(S(=O)(=O)N(C(=O)c2ccco2)c2cc3sc(=O)oc3c3ccccc23)cc1	none
Cc1cc2ncn(/N=C/c3ccc([N+](=O)[O-])o3)c2cc1C	GRIN3A LBD mod 10, T cruzi inh 60
COCCOc1ccc(C(F)(F)F)cc1NC(=O)c1ccc(C(F)(F)F)cc1	none
O=C(N/N=C/c1c[nH]c2ccc(Br)cc12)c1ccn(Cc2ccc(Cl)cc2)n1	GRIN3A LBD mod 18
c1coc(-c2nc3c4c5c(sc4ncn3n2)CCCC5)c1	CHOP inhibitor 79
Clc1ccc(OCc2nc(-c3ccccn3)no2)c(Br)c1	CHOP inhibitor 72
CN1CCN(C(=S)Nc2ccc(Cl)c(Cl)c2)CC1	GRIN3A LBD mod 12.6
COc1cccc(C(=O)NCCS(=O)(=O)N2CCC(C)CC2)c1	none (no result: CHOP inhibitor)
CC(C)c1ccc(NC2CCCN(C(=O)c3n[nH]c4c3CCC4)C2)cc1 (configuration not stated)	none (no result: CHOP inhibitor)
CNC(=O)C(=O)NCC1OCCN1S(=O)(=O)c1ccc(C)cc1 (configuration not stated)	GRIN3A LBD mod 11.1 (no result: CHOP inhibitor)
O=C(C1CCC(CNS(=O)(=O)c2cccc3nsnc23)CC1)N1CC=C(c2ccccc2)CC1 (configuration not stated)	CHOP inhibitor 72
Cc1cccc(NC(=O)c2ccc(NS(=O)(=O)c3c(C)noc3C)cc2)c1	GRIN3A LBD mod 29
COc1cccc(Nc2nc(NCC3CCCO3)c3ccccc3n2)c1 (configuration not stated)	T cruzi inh 60
CCOC(=O)c1cc2c(ccn2C)n1CC(=O)N(Cc1ccccc1)c1ccccc1	none
C=CCNC(=S)N1CCN(Cc2ccc3c(c2)OCO3)CC1	none (no result: CHOP inhibitor)
C=CCONC(=O)c1cc(OCC(F)(F)F)ccc1OCC(F)(F)F	CHOP inhibitor 71
COc1ccccc1N=c1scc(-c2ccc3c(c2)NC(=O)CO3)n1CC1CCCO1 (configuration not stated)	none
CC(=O)Nc1ccc(NC(=O)c2cc(-n3cnnc3)ccc2Cl)cc1	none (no result: CSC inhib)
COc1cccc(CNC(=O)[C@@H](C)N2C(=O)N3CCc4c([nH]c5ccc(OC)cc45)C3(C)C2=O)c1 (some centres not stated)	none (no result: CHOP inhibitor)
CC(C)(C)OC(=O)N1CCC[C@H]1C(=O)Nc1ccc(S(=O)(=O)C(F)F)cc1	none (no result: CHOP inhibitor)
O=C(O)c1cnn(-c2nc(-c3ccc(Cl)cc3)cs2)c1C(F)(F)F	GRIN3A LBD mod 28 (no result: CHOP inhibitor)
COc1ccc(Nc2nnc(-c3ccc(O)cc3)c3ccccc23)cc1	T cruzi inh 57
CCOC(=O)C1(CCCc2ccccc2)CCN(C(=O)c2cc(C)nn2CC)CC1	none (no result: CHOP inhibitor)
COCCN(CCOC)C(=O)c1sc2nc(-c3ccccc3)cn2c1C	none
C=CCc1cc(C=Nc2ccc(N3CCOCC3)cc2)cc(OCC)c1O	none (no result: PREPL inhibitor, CSC inhib, CHOP inhibitor, Beta cell apopt, T cruzi inh)
CCCCOC(=O)NC(NCC(O)c1ccccc1)(C(F)(F)F)C(F)(F)F (configuration not stated)	CHOP inhibitor 81
C(=N\Nc1ccccc1)/c1ccc(N2CCOCC2)cc1	none
CC(NC(=O)c1ccccc1Cl)c1nnc(SCC(=O)Nc2ccc(C(=O)O)cc2)n1C (configuration not stated)	GRIN3A LBD mod 15.8
CC(C)(C)c1ccccc1OCCCCCn1ccnc1	T cruzi inh 61.2
Cc1ccc(NC(=O)CCC(=O)N/N=C/C=C/c2ccccc2)cc1	none
